Consider five compounds from PMC3944102 (ACS chemical biology, 2013).

Structures are written as SMILES. Like-named read-outs stand apart in the source and are kept apart here.

In assay [1] the target is T1, VopS (Vibrio parahaemolyticus serotype O3:K6, UniProt Q87P32). In words: biochemical. The settings on record: for inhibition at 11 µM: read-out: Primary screen inhibition; for Primary screen inhibition: LOPAC screen at 11 µM, FP read at 3 h, average of three replicates.
For assay [2], the target named is PAD4 (Homo sapiens, UniProt Q9UM07). The assay is described as follows: PAD4 FP-ABPP HTS counterscreen with fluorescein-conjugated F-amidine. The class given is biochemical. The essentials: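 Fluorescence polarization read-out with the fluorescein-tagged probe FFA, which covalently modifies an active-site cysteine of PAD4 and gives a time-dependent rise in FP when incubated with the enzyme. Test compounds were run as concentration-response curves, and inhibition was read as reduced FP. Used as a counterscreen to flag quenchers, aggregators and other non-specific FP decreasers.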

Assay [3] has as its target T1, VopS. In words: biochemical. It is filed as biochemical. The settings on record: for Labeling of Cdc42 in gel (in words): 10 µM inhibitor; for inhibition at 10 µM: read-out: Gel based % inhibition VopS; for Gel based % inhibition VopS: 10 µM compound, relative to DMSO control.
In assay [4] the test system is VopS. In words: biochemical. The class given is biochemical, Vibrio parahaemolyticus. The settings on record: VopS over HYPE, from gel based % inhibition at 10 µM.
The subject of assay [5] is HYPE Fic E234G. In words: Gel-based secondary screen, HYPE Fic E234G with histone H3 as substrate. The class given is biochemical, human. The settings on record: 10 µM compound, relative to DMSO control.
In assay [6] the target is T1, VopS. The class given is biochemical.
Assay [7] deals with VopS transfected HeLa cells. The assay is described as follows: Cellular protein AMPylation, Western blot. It is filed as cell-based. The settings on record: Western blotting, 1 and 3 at 10 µM, 4 at 5 µM, 18 h.
In assay [8] the test system is VopS transfected HeLa cells. The assay is described as follows: Cell rounding phenotype induced by VopS overexpression. It is filed as cell-based. The settings on record: 10 µM.
Assay [9] concerns the target VopSΔ30 (Vibrio parahaemolyticus serotype O3:K6, UniProt Q87P32). In words: Differential hydrogen deuterium exchange. It is filed as binding. The settings on record: 10 µM VopSΔ30, 100 µM or 30 µM ligand.
The target in assay [10] is T1, VopS. The assay is described as follows: biochemical.
The subject of assay [11] is VopS. The settings on record: read-out: KM of VopS for ATP; cited from earlier work.
Setting [12] is: read-out: CRC IC50 PAD4, PAD4 targeted FP-ABPP assay.

As usually defined, the inhibition is the change of the read-out against control, counted positive when it falls. For orientation: IC50 means the concentration that gives 50% inhibition. The term Ki denotes the dissociation constant of the complex between target and ligand, obtained from inhibition or displacement. Broadly, the Km is the substrate concentration at which the rate is half of its maximum.

PAD4, sequence (Q9UM07 whole entry, species assumed): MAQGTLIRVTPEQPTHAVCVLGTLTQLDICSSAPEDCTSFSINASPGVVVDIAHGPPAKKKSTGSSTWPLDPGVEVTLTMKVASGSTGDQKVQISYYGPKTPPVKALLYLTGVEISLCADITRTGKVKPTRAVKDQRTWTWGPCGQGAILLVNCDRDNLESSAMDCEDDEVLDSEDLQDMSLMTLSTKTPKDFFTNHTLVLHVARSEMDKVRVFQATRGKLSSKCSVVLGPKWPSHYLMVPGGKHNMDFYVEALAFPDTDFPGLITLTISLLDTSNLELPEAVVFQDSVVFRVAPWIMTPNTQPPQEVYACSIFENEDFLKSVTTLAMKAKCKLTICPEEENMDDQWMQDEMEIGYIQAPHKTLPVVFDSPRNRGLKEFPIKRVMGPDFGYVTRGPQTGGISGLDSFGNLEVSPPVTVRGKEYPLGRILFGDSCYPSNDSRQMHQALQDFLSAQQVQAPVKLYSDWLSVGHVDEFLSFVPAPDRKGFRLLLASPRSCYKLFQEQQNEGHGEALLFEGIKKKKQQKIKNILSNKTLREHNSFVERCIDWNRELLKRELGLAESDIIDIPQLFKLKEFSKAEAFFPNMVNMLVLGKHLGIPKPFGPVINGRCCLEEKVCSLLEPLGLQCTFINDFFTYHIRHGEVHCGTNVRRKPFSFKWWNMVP

Consider `CC(C)(Sc1ccc(CCN(CCCCC2CCCCC2)C(=O)NC2CCCCC2)cc1)C(=O)O` [Compound 1, GW7647], for which the inhibition at 11 µM in assay [1] is 61%. In addition, the 50% inhibitory concentration (IC50) in [2] is above 59 µM. Also, in [3], the “Labeling of Cdc42 in gel (in words)” value was “decrease in labeling” and the inhibition at 10 µM is 55%. This compound came in with a Fold selective in assay [4] of 6 fold. Further, the “Gel based % inhibition HYPE” value in assay [5] was 10%. Also, in assay [6] (varied substrate ATP), the Kii was 41 ± 5 µM and the Mechanism of inhibition entry is reported as “Non-competitive”. Also, in [6] (varied substrate Cdc42), the Kii worked out at 20 ± 1 µM and the Mechanism of inhibition entry is recorded as “Non-competitive”. The “Cellular protein AMPylation” value in [7] is on record as “decreased cellular protein AMPylation”. Also, the “Reversal of cell rounding phenotype” value in assay [8] was “unable to reverse the cell rounding phenotype”.
Turning to `Nc1ncnc2c1ncn2[C@@H]1O[C@H](COP(=O)(O)OP(=O)(O)OP(=O)(O)OP(=O)(O)OC[C@H]2O[C@@H](n3cnc4c(N)ncnc43)[C@H](O)[C@@H]2O)[C@@H](O)[C@H]1O` [Compound 2, Ap4A], the Primary screen inhibition in [1] was 47% ± 4. For the same compound, the IC50 in assay [2] (setting [12]) was above 59 µM. Besides, the “Gel based % inhibition VopS” value in assay [3] stood at 3%. For the same compound, the “Gel based % inhibition HYPE” value in [5] is 41%.
Turning to `CC(C)c1ccc2c(c1)c(SC(C)(C)C)c(CC(C)(C)C(=O)O)n2Cc1ccc(Cl)cc1` [Compound 3, MK886], in [1], the Primary screen inhibition is listed as 41% ± 3. Also, the half-maximal inhibitory concentration (IC50) in [2] (setting [12]) is above 59 µM. In assay [3], the “Gel based % inhibition VopS” value turned out to be 22% and the “Labeling of Cdc42 in gel (in words)” value is reported as “decrease in labeling”. Also, the Fold selective in assay [4] is recorded as 6 fold. The “Gel based % inhibition HYPE” value in [5] was 4%. Further, in [6] (varied substrate ATP), the Kii was 50 ± 6 µM and the Mechanism of inhibition result was “Non-competitive”. In assay [6] (varied substrate Cdc42), the Kii is on record as 99 ± 16 µM and the Mechanism of inhibition result is “Non-competitive”. Also, the “Cellular protein AMPylation” value in [7] was “decreased cellular protein AMPylation”. The “Reversal of cell rounding phenotype” value in assay [8] is on record as “unable to reverse the cell rounding phenotype”. The “HDX protection / binding region of VopS” value in assay [9] was “increased protection within the N-terminus of VopS (residues 59–75)”.
Take `Clc1ccc(C(c2ccc(Cl)cc2)n2cc[n+](CC(OCc3ccc(Cl)cc3Cl)c3ccc(Cl)cc3Cl)c2)cc1` (stereo not drawn) [Compound 4, calmidazolium]: the inhibition at 11 µM in [1] is 33%. This compound also yielded a half-inhibitory concentration (IC50) in assay [2] above 59 µM. Also, in assay [3], the “Labeling of Cdc42 in gel (in words)” value is reported as “decrease in labeling” and the inhibition at 10 µM stood at 63%. Further, the Fold selective in assay [4] was determined as 32 fold. The “Gel based % inhibition HYPE” value in assay [5] is on record as 2%. Also, the Ki in [6] (competitive with respect to Cdc42) is recorded as 6 ± 1 µM. In [6] (varied substrate ATP), the Kii stood at 26 ± 4 µM and the Mechanism of inhibition result is “Non-competitive”. In addition, in assay [6] (varied substrate Cdc42), the Kii stood at 6 ± 1 µM and the Mechanism of inhibition result was “Competitive”. Moreover, in assay [7], the “Cellular protein AMPylation” value is reported as “did not show a significant decrease”. Also, the “HDX protection / binding region of VopS” value in assay [9] is listed as “binds to the N-terminal region of VopS (in particular residues 59–63)”.
Consider `Nc1ncnc2c1ncn2[C@@H]1O[C@H](COP(=O)(O)OP(=O)(O)OP(=O)(O)O)[C@@H](O)[C@H]1O` [ATP, adenosine triphosphate], for which the 50% inhibitory concentration (IC50) was 7 ± 1 µM in assay [10] (IC50(ATP), 3 h, 7 replicates, ATP out competing Fl-ATP); 6.8 to 7 µM in [10] (IC50, at 1, 2, and 3 h). Besides, the Km in assay [11] was around 50 µM.
